According to ChEMBL document CHEMBL1121797, “Studies on chiral interactions of 1-(2,5-dimethoxy-4-methylphenyl)-2-aminopropane and the corresponding N-hydroxy metabolites with cytochrome P-450” (J Med Chem, 1981):

Assays:
[1] = Initial rates of formation of metabolic intermediate Cytochrome P-450 at compound concentration of 30 uM; type: ADME
In short: (§1)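 Rabbit liver microsomes at 2 mg protein/mL with 0.1 mM EDTA, 37 °C, substrate 30 μM. Complex formation started with 0.4 mM NADPH and followed by dual-wavelength absorbance, 457 vs 500 nm. Initial rate is the initial slope, ΔA×10^4 per nmol P-450 per min. Extent is the plateau absorbance. Lag is the time from NADPH addition to first 457-nm chromophore. Triplicate or single runs.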

[2] = Initial rates of formation of metabolic intermediate Cytochrome P-450 with compound concentration of 150 uM; type: ADME
In short: (§2)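 Cross-inhibition in NADPH-supplemented rabbit liver microsomes at 37 °C. Preincubation with amine at 30, 150 or 300 μM while 457-nm complex formation was monitored. Once it plateaued (6–8 min), racemic hydroxylamine was added at 300 μM. Initial rate and plateau extent were read from ΔA457–500 nm vs time, per nmol P-450.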

[3] = Initial rates of formation of metabolic intermediate Cytochrome P-450 with compound concentration of 30 uM; type: ADME; in short: as §2
[4] = Initial rates of formation of metabolic intermediate Cytochrome P-450 with compound concentration of 300 uM; type: ADME; in short: as §2
[5] = Extent rates of formation of metabolic intermediate Cytochrome P-450 at compound concentration of 30 uM; type: ADME; in short: as §1
[6] = Lag time between the addition of compound (30 uM) and the first appearance of chromophore; type: ADME; in short: as §1
[7] = Initial rates of formation of metabolic intermediate Cytochrome P-450 at compound concentration of 7.5-180 uM; type: ADME
In short: (§3)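 Rabbit liver microsomes at 2 mg protein/mL with 0.1 mM EDTA, 37 °C, NADPH-dependent. Substrate tested at several concentrations. ΔA457–500 nm followed against time. Rate is the initial slope per nmol P-450 per min; extent is the plateau absorbance. Runs disturbed by a transient 450-nm species were discarded.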

[8] = Extent rates of formation of metabolic intermediate Cytochrome P-450 at compound concentration of 7.5-180 uM; type: ADME; in short: as §3
Cytochrome P450 2C19 [9] = target: T1, Cytochrome P450 2C19 (Homo sapiens, UniProt P33261); test: Apparent binding affinity of compound (10.8-60.0 uM) in Cytochrome P450 binding; type: ADME, Oryctolagus cuniculus; details: read-out: Ks
T1 sequence (P33261 whole entry): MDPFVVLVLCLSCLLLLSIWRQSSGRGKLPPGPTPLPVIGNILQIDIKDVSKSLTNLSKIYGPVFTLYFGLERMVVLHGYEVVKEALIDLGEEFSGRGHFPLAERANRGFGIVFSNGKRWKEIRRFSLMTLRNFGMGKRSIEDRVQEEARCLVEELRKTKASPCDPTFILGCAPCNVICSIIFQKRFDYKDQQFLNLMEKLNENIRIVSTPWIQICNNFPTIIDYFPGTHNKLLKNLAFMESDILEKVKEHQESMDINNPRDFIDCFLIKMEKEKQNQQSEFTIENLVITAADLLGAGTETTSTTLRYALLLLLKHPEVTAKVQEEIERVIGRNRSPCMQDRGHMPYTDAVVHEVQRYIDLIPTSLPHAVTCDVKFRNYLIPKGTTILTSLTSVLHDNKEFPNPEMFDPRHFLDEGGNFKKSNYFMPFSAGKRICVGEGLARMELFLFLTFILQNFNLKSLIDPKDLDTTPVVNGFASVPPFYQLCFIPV

[10] = Initial rates of formation of metabolic intermediate Cytochrome P-450 at compound concentration of 3.75-120 uM; type: ADME; in short: as §3
[11] = Extent rates of formation of metabolic intermediate Cytochrome P-450 at compound concentration of 3.75-120 uM; type: ADME; in short: as §3
Cytochrome P450 2C19 [12] = target: T1, Cytochrome P450 2C19; test: Apparent binding affinity constant of compound (10.8-60.0) for Cytochrome P450; type: ADME, Oryctolagus cuniculus; details: read-out: Ks
Cytochrome P450 2C19 [13] = target: T1, Cytochrome P450 2C19; test: Inhibitory effect in formation of metabolic intermediate complex between Cytochrome P450 and racemic compound 2 initially, on preincubation with Racemic compound 2 (300 uM) at 150 uM; type: ADME, Oryctolagus cuniculus; details: rabbit; in short: as §2
Cytochrome P450 2C19 [14] = target: T1, Cytochrome P450 2C19; test: Inhibitory effect in formation of metabolic intermediate complex between Cytochrome P450 and racemic compound 2 initially, on pre-incubation with compound at 150 uM; type: ADME, Oryctolagus cuniculus; details: rabbit
Cytochrome P450 2C19 [15] = target: T1, Cytochrome P450 2C19; test: Inhibitory effect in formation of metabolic intermediate complex between Cytochrome P450 and racemic compound 2 initially, on pre-incubation with compound at 300 uM; type: ADME, Oryctolagus cuniculus; details: rabbit
Cytochrome P450 2C19 [16] = target: T1, Cytochrome P450 2C19; test: Inhibitory effect in formation of metabolic intermediate complex between Cytochrome P450 and racemic compound 2 initially, on pre-incubation with compound at 30 uM; type: ADME, Oryctolagus cuniculus; details: rabbit
Cytochrome P450 2C19 [17] = target: T1, Cytochrome P450 2C19; test: Inhibitory effect in formation of metabolic intermediate complex between Cytochrome P450 and racemic 2 initially, on pre-incubation with Racemic compound 2 (300 uM) at 300 uM; type: ADME, Oryctolagus cuniculus; details: rabbit
Cytochrome P450 2C19 [18] = target: T1, Cytochrome P450 2C19; test: Inhibitory effect in formation of metabolic intermediate complex between Cytochrome P450 and racemic compound 2 at extent, on pre-incubation with compound at 300 uM; type: ADME, Oryctolagus cuniculus; details: rabbit
Cytochrome P450 2C19 [19] = target: T1, Cytochrome P450 2C19; test: Inhibitory effect in formation of metabolic intermediate complex between Cytochrome P450 and racemic compound 2 at extent, on pre-incubation with compound at 30 uM; type: ADME, Oryctolagus cuniculus; details: rabbit
Cytochrome P450 2C19 [20] = target: T1, Cytochrome P450 2C19; test: Inhibitory effect in formation of metabolic intermediate complex between Cytochrome P450 and racemic 2 at extent, on preincubation with Racemic compound 2 (300 uM) at 30 uM; type: ADME, Oryctolagus cuniculus; details: rabbit; in short: as §2
Cytochrome P450 2C19 [21] = target: T1, Cytochrome P450 2C19; test: Inhibitory effect in formation of metabolic intermediate complex between Cytochrome P450 and racemic compound 2 at extent, on pre-incubation with Racemic 2 (300 uM) at 150 uM; type: ADME, Oryctolagus cuniculus; details: rabbit
Cytochrome P450 2C19 [22] = target: T1, Cytochrome P450 2C19; test: Inhibitory effect in formation of metabolic intermediate complex between Cytochrome P450 and racemic compound 2 at extent, on pre-incubation with Racemic 2 (300 uM) at 300 uM; type: ADME, Oryctolagus cuniculus; details: rabbit
Cytochrome P450 2C19 [23] = target: T1, Cytochrome P450 2C19; test: Inhibitory effect in formation of metabolic intermediate complex between Cytochrome P450 and racemic compound 2 at extent, on preincubation with compound at 150 uM; type: ADME, Oryctolagus cuniculus; details: rabbit

COc1cc(C[C@@H](C)N)c(OC)cc1C.COc1cc(C[C@H](C)N)c(OC)cc1C
Rate [1]: 4.8
Rate [2]: 1.6
Rate [3]: 1.8
Rate [4]: 1.2
Extent [5]: 30
Lag time [6]: 138 s

COc1cc(C[C@@H](C)NO)c(OC)cc1C
Rate [1]: 182
Rate [7]: 30
Rate [5]: 124
Rate [8]: 23
Kd (Cytochrome P450 2C19 [9]): 22 µM
Lag time [6]: 0 s

COc1cc(C[C@@H](C)N)c(OC)cc1C
Rate [1]: 17.1
Rate [2]: 6.1
Rate [3]: 5.2
Rate [4]: 5.5
Extent [5]: 78
Rate [10]: 17.5
Extent [11]: 23
Kd (Cytochrome P450 2C19 [12]): 18 µM
Rate (Cytochrome P450 2C19 [13]): 183
Rate (Cytochrome P450 2C19 [14]): 6.1
Rate (Cytochrome P450 2C19 [15]): 5.8
Rate (Cytochrome P450 2C19 [16]): 5.2
Rate (Cytochrome P450 2C19 [17]): 160
Extent (Cytochrome P450 2C19 [18]): 23
Extent (Cytochrome P450 2C19 [19]): 21
Extent (Cytochrome P450 2C19 [20]): 131
Extent (Cytochrome P450 2C19 [21]): 116
Extent (Cytochrome P450 2C19 [22]): 105
Extent (Cytochrome P450 2C19 [23]): 25
Lag time [6]: 14 s
